# High-throughput results from PubChem.
# An excerpt weighted towards active compounds, which were near 2.9% of everything screened.
# S100A4 inh HTS – blocks human S100A4 binding to myosin IIA peptide; P26447; S100A4/TAMRA-MyoIIA peptide fluorescence polarization; inhibition, % at 10.7 µM; hit rate 0.14% among 360,000; AID 652163;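 active means mean inhibition of at least 70% across replicates, with every replicate also reaching that level; inconclusive means mean inhibition reaches 70% but some replicates fall short; inactive means mean inhibition below 70%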
# Target sequence (P26447 whole entry, looked up): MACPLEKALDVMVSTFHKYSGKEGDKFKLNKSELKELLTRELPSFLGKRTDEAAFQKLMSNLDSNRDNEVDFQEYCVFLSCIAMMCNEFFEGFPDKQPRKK
#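 Material: S100A4 monomer protein / Buffer or medium: 50 mM HEPES pH 7.2, 10 mM CaCl2, 100 mM KCl / Times: 5 min incubation before reading / Benchmarks: neutral control DMSO, positive control TFP / Reagent: labelled myosin peptide probe, 5 nM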
# PGC1a acetyl inh – PGC1a acetylation modulation, inhibitor mode; hit rate 0.17% among 350,000; inhibition, % at 15.6 µM; U2OS PGC1a acetylation, AlphaScreen anti-acetyl-lysine; with virally co-expressed GCN5 acetyltransferase;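 active means every replicate shows inhibition of at least 40%; inconclusive means mean inhibition at least 40% but some replicate below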;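 further: 0% = neutral control wells and 100% = positive control wells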
# Statin myotox sup – suppressors of simvastatin-induced myotoxicity in C2C12 myotubes | ATP luminescence, 48 h; scaled: DMSO 0, geranylgeraniol control 100 | hit rate 0.78% among 330,000 | AID 602340 | rescue of ATP level, % at 7.49 µM;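 active means mean ATP rescue above about 67%, or every replicate alone reaching that limit, limit read from the data, passing the limit was not always enough; inconclusive means no clear call, values can overlap the other calls; inactive means mean under the limit and some replicate under it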;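 further: myotubes were challenged with 10 µM simvastatin during compound exposure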
# DENV2 CPE rescue – inhibitors of DENV2 cytopathic effect. DENV2-infected cells, cytopathic effect rescue, plate reader. CPE inhibition, % at 9.99 µM. hit rate 1.7% among 350,000; in the data active means CPE inhibition above about 20%, passing the limit was not always enough; inconclusive means no clear call, values can overlap the other calls; tested in BHK-21 cells;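 further: 0% = median of neutral control wells and 100% = median of positive control wells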
# SIRT5 inh – inhibitors of human sirtuin-5 desuccinylase; inhibition, % at 15 µM; hit rate 1.1% among 330,000; Q9NXA8; AID 652115; Purified SirT5, succinyl-peptide AMC, trypsin-coupled fluorescence; in the data active means inhibition above about 15%; inconclusive means no clear call, values can overlap the other calls
# Target sequence (Q9NXA8 whole entry, looked up): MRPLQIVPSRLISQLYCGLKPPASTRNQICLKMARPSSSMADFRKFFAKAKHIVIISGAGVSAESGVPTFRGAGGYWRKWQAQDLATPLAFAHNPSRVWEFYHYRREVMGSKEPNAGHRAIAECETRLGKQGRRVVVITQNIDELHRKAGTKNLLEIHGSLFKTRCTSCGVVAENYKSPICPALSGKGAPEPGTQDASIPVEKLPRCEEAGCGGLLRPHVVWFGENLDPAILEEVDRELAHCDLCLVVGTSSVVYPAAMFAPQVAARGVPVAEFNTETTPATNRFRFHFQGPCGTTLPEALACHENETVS
# Active calls of the source: *; u = inconclusive; x = not tested or not shown.
SMILES,S100A4 inh HTS,PGC1a acetyl inh,Statin myotox sup,DENV2 CPE rescue,SIRT5 inh
COc1cccc(-c2ccc3c(c2)O[C@@H](CN(C)C)[C@@H](C)CN([C@@H](C)CO)S3(=O)=O)c1,-2,0,-3,-10,-51
COc1cc(NC(=O)Cc2ccc([N+](=O)[O-])cc2)c(C(=O)O)cc1OC,-9,x,x,3,20*
CN1C(=O)c2cc(NC(=O)Nc3ccccc3F)ccc2OC[C@@H]2O[C@H](CC(=O)NCc3ccc(-c4ccccc4)cc3)CC[C@H]21,-11,1,35,u,0
CC(=O)/C(C#N)=C1\NC(=O)C(Cc2ccccc2Cl)S1 (stereo unspecified),x,0,33,x,x
Cc1ccccc1-c1ccc(CN2C(C(C)C)C(=O)N(Cc3cn(CCC4OCCO4)nn3)CCS2(=O)=O)cc1 (stereo unspecified),-2,6,14,u,4
CC(C)NC(=O)N1CC2(C1)[C@H](c1ccccc1)[C@H](CO)N2Cc1cncnc1,3,11,x,-17,0
Cc1ccc(S(=O)(=O)Nc2ccc3c(c2)C(=O)N([C@H](C)CO)C[C@H](C)[C@H](CN(C)S(=O)(=O)c2ccc(F)cc2)OCCCC[C@H](C)O3)cc1,10,-8,x,-2,17*
N#C[C@@H]1[C@H](c2ccc(C3=CCCCC3)cc2)[C@H](CO)N1C(=O)C1CCOCC1,-35,2,13,30*,-1
O=C(COc1ccccc1)NCC(=O)N/N=C/c1ccc(Br)cc1,1,x,1,70*,0
C[C@@H]1CN([C@H](C)CO)C(=O)Cc2cc(NS(=O)(=O)c3cccs3)ccc2O[C@H]1CN(C)Cc1ccc(C(=O)Nc2ccccc2N)cc1,-8,-1,x,39*,-2
C[C@H](CO)N1C[C@H](C)[C@H](CN(C)C(=O)NC2CCCC2)Oc2ncc(-c3ccccc3F)cc2C1=O,-20,x,-2,u,-2
COc1ccccc1-c1cnc2c(c1)C(=O)N([C@@H](C)CO)C[C@H](C)[C@H](CN(C)Cc1cccnc1)O2,8,-14,-4,1,-2
CN(C)c1ncnc2c1ncn2-c1ccccc1,-7,-22,1,-3,-4
C/C(=N/NS(=O)(=O)c1ccc(Br)cc1)c1ccc(NC(=O)c2ccc(C)o2)cc1,x,10,76*,x,x
Cc1nc2c3ccccc3nc(SCC(=O)c3ccc(Cl)cc3)n2n1,x,10,-3,x,x
Cc1cccc(S(=O)(=O)N2CCCCN3[C@@H](CO)[C@@H](c4ccc(C#CC(C)C)cc4)[C@@H]3C2)c1,-7,-10,x,-24,4
NS(=O)(=O)c1ccc(CCNCC(=O)N2CCC(Cc3ccccc3)CC2)cc1,1,1,85*,-5,-3
CN(C)CC(=O)N1CC2(C1)[C@H](c1ccccc1)[C@@H](CO)N2C(=O)C1CCC1,4,3,x,-13,0
C[C@@H]1CN([C@H](C)CO)C(=O)c2cc(NS(=O)(=O)c3ccccc3)ccc2O[C@@H](C)CCCCO[C@@H]1CN(C)CC1CC1,4,8,x,0,-1
CCOc1ccc(NC(=O)CC2C(=O)N(c3ccc(OC)cc3)C(=O)N2CCc2cccs2)cc1 (stereo unspecified),-5,x,x,96*,x
N#CC(C(=O)NC1CCCCC1)c1nc2ccccc2nc1N1CCN(c2ccccc2F)CC1 (stereo unspecified),x,2,x,x,x
C[C@@H]1CCCCO[C@@H](CN(C)C(=O)Nc2ccc(C(F)(F)F)cc2)[C@@H](C)CN([C@H](C)CO)C(=O)c2cc(NC(=O)c3ccncc3)ccc2O1,-4,2,x,28*,x
Cc1ncc(CN2CCC(CO)(Cc3ccccc3)CC2)s1,4,x,x,4,18*
C[C@H](CO)N1C[C@H](C)[C@H](CN(C)Cc2ccc(-c3ccccc3)cc2)Oc2c(NC(=O)Nc3ccc4c(c3)OCO4)cccc2C1=O,-30,-13,x,21*,11
O=C(C[C@H]1C[C@H]2c3cc(NC(=O)NC4CCCCC4)ccc3O[C@H]2[C@@H](CO)O1)NCc1cccnc1,-5,5,8,2,2
SMILES,S100A4 inh HTS,PGC1a acetyl inh,Statin myotox sup,DENV2 CPE rescue,SIRT5 inh
CCOc1cc(-c2noc(CCC(=O)NCCc3ccccc3)n2)ccc1OC,1,-22,18,2,1
C[C@H](CO)N1C[C@H](C)[C@H](CN(C)C(=O)Nc2ccccc2)Oc2ncc(C#CC(C)(C)O)cc2C1=O,10,0,-7,26*,-2
O=C(c1ccccn1)N1C[C@H]2[C@@H](c3ccccc31)[C@@H](CO)N2C(=O)c1ccccn1,-6,2,21,-1,-3
Cc1cc(C)nc(N/N=C/c2sccc2C)n1,-3,x,x,7,20*
CCCC1CC(CCc2ccccc2)OS(=O)(=O)N1 (stereo unspecified),-7,-3,95*,40*,2
O=C(C[C@H]1C[C@@H]2c3cc(NS(=O)(=O)c4ccc(F)cc4)ccc3O[C@@H]2[C@H](CO)O1)NC1CCCC1,-3,5,-2,-2,0
O=C(CN1C(=O)CCC1=O)NCC12CC3CC(CC(C3)C1)C2,x,8,96*,x,x
O=C(/C=C/c1cccs1)c1ccc(NC(=O)c2cccc(Br)c2)cc1,x,48*,-22,x,x
Cc1c(C(=O)c2ccc(F)cc2F)c2ccccn2c1CCC#N,-1,-12,x,-6,2
N#C[C@@H]1[C@@H](c2ccc(C#Cc3ccc(F)cc3)cc2)[C@H](CO)N1C(=O)C1CCCC1,-24,1,12,23*,4
C[C@H]1CN([C@@H](C)CO)C(=O)c2cc(NC(=O)Nc3ccc(F)cc3)ccc2O[C@@H]1CN(C)Cc1ccc(-c2ccccc2)cc1,-5,-4,x,13,2
C[C@@H]1CCCCO[C@@H](CN(C)C(=O)Nc2ccc(C(F)(F)F)cc2)[C@@H](C)CN([C@@H](C)CO)C(=O)c2cc(NC(=O)C3CCCCC3)ccc2O1,6,23,x,-8,4
CNC(=O)C[C@H]1CC[C@@H]2[C@H](COc3ccc(NC(=O)c4ccc(F)c(F)c4)cc3C(=O)N2C)O1,u,5,2,95*,-2
CC1(C)CC(=O)c2cc(C(=O)NNc3ccccc3)c(=O)n(-c3ccccc3)c2C1,-14,6,x,3,21*
Cc1ccc(-c2ccc3c(c2)O[C@@H](CN(C)Cc2ccccc2)[C@@H](C)CN([C@@H](C)CO)S3(=O)=O)cc1,-2,-6,-25,u,32*
CC(C)NC(=O)CS(=O)(=O)c1ccccc1,-5,-3,112*,8,0
C[C@]12C=CC(=O)N1CCc1c2[nH]c2ccccc12,-5,1,x,17,2
CO[C@H]1CN(C)C(=O)c2cc(NC(=O)C3CCOCC3)ccc2OC[C@H](C)N(C)C[C@H]1C,8,x,-5,-1,-2
